Key:
[1] = Association constant evaluated towards Hematin mu-oxo dimer
[2] = test system: Plasmodium falciparum; experiment: Parasite growth in chloroquine-sensitive Plasmodium falciparum NF54; type: functional, organism-based
Outline: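 P. falciparum NF54 or K1 was maintained by the Trager-Jensen culture method with minor variations. Growth inhibition was measured by a semiautomated microdilution assay on asynchronous stock cultures.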

[3] = test system: Plasmodium falciparum; experiment: Parasite growth in chloroquine-resistant Plasmodium falciparum K1
[4] = target: hematin (cell-free polymerization, no protein); experiment: Inhibition of hematin polymerization

Ka [1]	IC50 [4]	Structure (SMILES)	IC50 [2]	IC50 [3]
79000 M⁻¹	–	CCC(CC)CCCC(C)Nc1ccnc2cc(Cl)ccc12 (stereo not given)	54 nM	200 nM
150000 M⁻¹	–	CCN(CC)CCCCC(C)Nc1ccnc2cc(Cl)ccc12 (stereo not given)	24 nM	420 nM
270000 M⁻¹	18 µM	CCN(CC)CC(C)Nc1ccnc2cc(Cl)ccc12 (stereo not given)	41 nM	93 nM
91000 M⁻¹	–	CCN(CC)CCCC(C)Nc1cc(C)nc2cc(Cl)ccc12 (stereo not given)	150 nM	1100 nM
46000 M⁻¹	70 µM	CCNc1ccnc2cc(Cl)ccc12	820 nM	870 nM
290000 M⁻¹	–	CCN(CC)CCCC(C)Nc1ccnc2cc([N+](=O)[O-])ccc12 (stereo not given)	15 nM	68 nM
85000 M⁻¹	> 2500 µM	CCN(CC)CCCC(C)Nc1ccnc2ccccc12 (stereo not given)	350 nM	8000 nM
–	> 2500 µM	CCN(CC)CCCC(C)Nc1ccnc2ccc(Cl)cc12 (stereo not given)	170 nM	4900 nM
120000 M⁻¹	–	CCN(CC)CCCC(C)Nc1ccnc2cc(Br)ccc12 (stereo not given)	93 nM	1400 nM
290000 M⁻¹	> 2500 µM	CCN(CC)CCCC(C)Nc1ccnc2cc(N)ccc12 (stereo not given)	2600 nM	4300 nM
180000 M⁻¹	15 µM	CCNCCCC(C)Nc1ccnc2cc(Cl)ccc12 (stereo not given) [DESETHYLCHLOROQUINE]	45 nM	1300 nM
52000 M⁻¹	–	Nc1ccnc2cc(Cl)ccc12	1700 nM	1000 nM
150000 M⁻¹	15 µM	CCN(CC)CCCC(C)Nc1c(C)cnc2cc(Cl)ccc12 (stereo not given)	20 nM	59 nM
